One assay has as its system OVCAR-3. The experiment in a line: Antitumor activity against human OVCAR-3 by sulforhodamine B assay. It counts as functional, cell-based. The method in brief: (§1)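 Human tumour lines from ATCC; growth inhibition by sulforhodamine B staining, absorbance read at 530 nm; IC50 taken as the drug concentration inhibiting cell growth by 50%, calculated by curve fitting.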
A general note: In SRB staining, fixed cells bind dye roughly in proportion to their protein.

A further assay concerns PC-3. The experiment in a line: Antitumor activity against human PC3 by sulforhodamine B assay. It counts as functional, cell-based. The essentials:
as §1

The test system of another assay is CAKI-1. The experiment in a line: Antitumor activity against human Caki1 by sulforhodamine B assay. It counts as functional, cell-based. The essentials: as §1
A further assay relates to PANC-1. The experiment in a line: Antitumor activity against human PANC1 by sulforhodamine B assay. The format is functional, cell-based. The essentials:
as §1

Assay [1] has as its system HCT-116. The experiment in a line: Antitumor activity against human HCT116 by sulforhodamine B assay. The format is functional, cell-based. The essentials:
as §1

The next assay deals with SK-MEL-28. The experiment in a line: Antitumor activity against human SK-MEL-28 by sulforhodamine B assay. The format is functional, cell-based. The essentials: as §1
The subject of a further assay is SNB-19. Briefly: Antitumor activity against human SNB19 by sulforhodamine B assay. It counts as functional, cell-based. The method in brief:
as §1

The subject of a further assay is MDA-MB-231. Briefly: Antitumor activity against human MDA-MB-231 by sulforhodamine B assay. It counts as functional, cell-based. The method in brief: as §1
In assay [2] the test system is HCT-116. The experiment in a line: Resistant index, ratio of IC50 for paclitacel-resistant human HCT15 cells to IC50 for human HCT116 cells. The format is functional. The method in brief:
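Index computed as IC50 in HCT-15 divided by IC50 in HCT 116, both from sulforhodamine B growth inhibition with absorbance at 530 nm.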

Assay [3] concerns HCT-15. The experiment in a line: Antitumor activity against human paclitaxel-resistant HCT15 by sulforhodamine B assay. The format is functional, cell-based. The method in brief:
as §1

Assay [4] relates to HCT-15. Briefly: Antitumor activity against paclitaxel-resistant human HCT15 cells xenografted in BALB/c mouse assessed as tumor growth inhibition at 10 mg/kg, ip qd thrice a week from day 10 to day 29. The format is functional. To be noted: HCT-15, ip, route intraperitoneal. The method in brief:
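Female athymic BALB/c nu/nu mice, six weeks old, received 1 × 10^6 paclitaxel-resistant HCT-15 cells in 0.2 ml RPMI subcutaneously in the right flank. Once tumors were in range, mice were assigned to groups. Dosing was 10 mg/kg/day ip in 5% Cremophor plus 5% ethanol in PBS, three times weekly, days 10–29. Tumor diameters were measured by caliper every 3–5 days. Body weight was monitored.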
(A xenograft is tissue or cells of one species grown in another, often human tumour cells in immunodeficient mice.)

Consider `Cc1ccc2cc(-c3ccc4c(c3)OCO4)nc(N)c2c1`, for which the IC50 in the assay with OVCAR-3 stood at 230 nM; in the assay with PC-3, 250 nM; in the assay on CAKI-1 it was 130 nM; in the assay on PANC-1 it was 370 nM; in the assay with HCT-116 [1], 180 nM; in the assay with SK-MEL-28 it was 420 nM. In addition, the IC50 is 380 nM in the assay on SNB-19 and 150 nM in the assay with MDA-MB-231.
With `COc1cccc(-c2cc3cc(C)ccc3c(N)n2)c1`, the IC50 in the assay with OVCAR-3 turned out to be 180 nM; with PC-3 it was 250 nM; in the assay with CAKI-1 it was 130 nM; with PANC-1 it was 310 nM; in the assay with HCT-116 [1] it was 190 nM; with SK-MEL-28, 340 nM. The IC50 in the assay with SNB-19 was 290 nM; in the assay on MDA-MB-231 it was 140 nM.
Regarding `COc1ccc(C)c(-c2cc3ccc(C)cc3c(N)n2)c1`, the IC50 with OVCAR-3 was found to be 42 nM; with PC-3 it was 70 nM; in the assay with CAKI-1, 47 nM; in the assay with PANC-1, 58 nM; in the assay on HCT-116 [1], 42 nM; with SK-MEL-28 it was 51 nM. The IC50 in the assay on SNB-19 stood at 52 nM; with MDA-MB-231, 30 nM.
Regarding `COc1cccc(-c2cc3cc(N(C)C)ccc3c(N)n2)c1`, the IC50 with OVCAR-3 was 71 nM; in the assay on PC-3, 190 nM; in the assay on CAKI-1 it was 68 nM; in the assay with PANC-1, 110 nM; in the assay with HCT-116 [1], 64 nM; in the assay on SK-MEL-28, 110 nM. In addition, the IC50 with SNB-19 came to 94 nM; in the assay on MDA-MB-231, 59 nM.
Regarding `Cc1cccc(-c2cc3ccc(N(C)C)cc3c(N)n2)c1.Cl`, the “Ratio IC50” value in the assay on HCT-116 [2] came to 0.91. The IC50 in the assay on OVCAR-3 was found to be 16 nM; with PC-3, 24 nM; with CAKI-1 it was 23 nM; in the assay with PANC-1, 18 nM; with HCT-116 [1] it was 23 nM; with HCT-15 [3], 21 nM. Besides, the results for the IC50 with SK-MEL-28, in the assay on SNB-19 and in the assay on MDA-MB-231 were 32 nM, 28 nM and 21 nM, respectively.
On to `CC(=O)O[C@H]1C(=O)[C@@]2(C)[C@H]([C@H](OC(=O)c3ccccc3)[C@]3(O)C[C@H](OC(=O)[C@H](O)[C@@H](NC(=O)c4ccccc4)c4ccccc4)C(C)=C1C3(C)C)[C@]1(OC(C)=O)CO[C@@H]1C[C@@H]2O` [PACLITAXEL], for which, in the assay with HCT-116 [2], the “Ratio IC50” value came out at 70. For the same compound, the inhibition in vivo at 10 mg/kg in the assay with HCT-15 [4] is 48.8%.
For the compound `COc1cc(OC)cc(-c2cc3ccc(N(C)C)cc3c(N)n2)c1`, the IC50 with OVCAR-3 came out at 25 nM; in the assay with PC-3, 48 nM; with CAKI-1, 38 nM; in the assay on PANC-1, 26 nM; in the assay on HCT-116 [1], 29 nM; in the assay on SK-MEL-28, 45 nM. Moreover, the IC50 in the assay on SNB-19 was found to be 57 nM; with MDA-MB-231 it was 27 nM.
In the case of `Cc1ccc2cc(-c3ccccc3F)nc(N)c2c1`, the half-inhibitory concentration (IC50) in the assay on OVCAR-3 turned out to be 910 nM; in the assay with PC-3, 2760 nM; in the assay on CAKI-1 it was 590 nM; in the assay on PANC-1, 2140 nM; in the assay on HCT-116 [1], 1220 nM; in the assay on SK-MEL-28, 1620 nM. Besides, the values for the IC50 with SNB-19 and in the assay on MDA-MB-231 were 2200 nM and 720 nM, respectively.
Consider `COc1ccc(-c2cc3cc(C)ccc3c(N)n2)cc1`, for which the IC50 in the assay with OVCAR-3 was 790 nM; with PC-3, 2980 nM; in the assay on CAKI-1, 750 nM; with PANC-1 it was 2270 nM; in the assay on HCT-116 [1] it was 1360 nM; in the assay on SK-MEL-28, 1800 nM. Besides, the values for the IC50 with SNB-19 and with MDA-MB-231 were 2230 nM and 930 nM, respectively.
As for `COc1cc2cc(-c3cccc(C)c3)nc(N)c2cc1OC`, the IC50 worked out at 580 nM with OVCAR-3; 2500 nM in the assay on PC-3; 1780 nM with CAKI-1; 2270 nM with PANC-1; 2320 nM with HCT-116 [1]; 1120 nM in the assay with SK-MEL-28. The IC50 in the assay on SNB-19 worked out at 1560 nM; in the assay with MDA-MB-231 it was 790 nM.
As to `COc1cc(OC)cc(-c2cc3cc(C)ccc3c(N)n2)c1`, the IC50 in the assay with OVCAR-3 came to 180 nM; in the assay on PC-3, 430 nM; with CAKI-1, 160 nM; in the assay with PANC-1 it was 380 nM; in the assay on HCT-116 [1], 240 nM; with SK-MEL-28, 410 nM. Besides, the IC50 in the assay on SNB-19 amounted to 470 nM; in the assay with MDA-MB-231 it was 180 nM.
Turning to `COc1ccccc1-c1cc2cc(C)ccc2c(N)n1`, the IC50 is 490 nM in the assay with OVCAR-3; above 3000 nM with PC-3; 350 nM in the assay on CAKI-1; 930 nM in the assay on PANC-1; 670 nM in the assay with HCT-116 [1]; 800 nM in the assay on SK-MEL-28. The figures for the IC50 with SNB-19 and in the assay on MDA-MB-231 were 1130 nM and 440 nM, respectively.
Turning to `Cc1ccc2c(N)nc(-c3ccccc3F)cc2c1`, the IC50 in the assay on OVCAR-3 was determined as 570 nM; in the assay on PC-3, 1840 nM; in the assay on CAKI-1 it was 460 nM; in the assay with PANC-1, 1590 nM; in the assay with HCT-116 [1], 700 nM; with SK-MEL-28 it was 1070 nM. Moreover, the IC50 in the assay on SNB-19 turned out to be 1510 nM; in the assay with MDA-MB-231, 550 nM.
Turning to `Cc1ccc2cc(-c3c(C)cccc3C)nc(N)c2c1`, the 50% inhibitory concentration (IC50) with OVCAR-3 turned out to be 75 nM; in the assay on PC-3, 120 nM; with CAKI-1, 48 nM; in the assay on PANC-1 it was 79 nM; in the assay on HCT-116 [1], 74 nM; with SK-MEL-28, 120 nM. For the same compound, the IC50 in the assay with SNB-19 came out at 120 nM; with MDA-MB-231 it was 51 nM.
Turning to `COc1ccccc1-c1cc2ccc(C)cc2c(N)n1`, the IC50 with OVCAR-3 was 510 nM; with PC-3, 1010 nM; in the assay with CAKI-1, 220 nM; with PANC-1, 680 nM; with HCT-116 [1], 470 nM; in the assay on SK-MEL-28, 670 nM. Also, the IC50 came to 780 nM in the assay with SNB-19 and 320 nM in the assay with MDA-MB-231.
On to `COc1cc2cc(-c3c(C)cccc3C)nc(N)c2cc1OC`, for which the IC50 in the assay with OVCAR-3 worked out at 160 nM; in the assay with PC-3, 680 nM; with CAKI-1 it was 530 nM; in the assay with PANC-1, 540 nM; in the assay on HCT-116 [1], 790 nM; in the assay on SK-MEL-28, 630 nM. Besides, the IC50 in the assay with SNB-19 is 420 nM; with MDA-MB-231, 250 nM.
`COc1ccc(-c2cc3ccc(N(C)C)cc3c(N)n2)cc1OC`: the IC50 in the assay with OVCAR-3 is 140 nM; in the assay on PC-3, 230 nM; in the assay on CAKI-1, 170 nM; in the assay with PANC-1 it was 190 nM; with HCT-116 [1], 180 nM; in the assay on SK-MEL-28 it was 330 nM. The IC50 is 250 nM in the assay with SNB-19 and 150 nM in the assay on MDA-MB-231.
For the compound `Cc1ccc2c(N)nc(-c3ccccc3C)cc2c1`, the IC50 in the assay with OVCAR-3 was 150 nM; in the assay on PC-3, 240 nM; with CAKI-1, 120 nM; in the assay with PANC-1, 240 nM; with HCT-116 [1], 190 nM; in the assay with SK-MEL-28, 350 nM. The figures for the IC50 with SNB-19 and in the assay with MDA-MB-231 were 260 nM and 150 nM, respectively.
Take `Cc1cccc(-c2cc3ccc(C)cc3c(N)n2)c1`: the IC50 came to 290 nM with OVCAR-3; 710 nM in the assay with PC-3; 440 nM with CAKI-1; 690 nM in the assay on PANC-1; 280 nM with HCT-116 [1]; 500 nM in the assay on SK-MEL-28. For the same compound, the IC50 in the assay with SNB-19 worked out at 530 nM; in the assay with MDA-MB-231, 210 nM.

A word on the IC50: it is the point on the concentration scale where inhibition reaches its midpoint. Low readings indicate higher potency, high ones lower potency. Broadly, the inhibition in vivo is how much of the control response was suppressed.

The values above are taken from ChEMBL document CHEMBL1221267, “Synthesis, in vitro and in vivo evaluation of 3-arylisoquinolinamines as potent antitumor agents” (Bioorg Med Chem Lett, 2010).
